One assay addresses Thymidine phosphorylase (Escherichia coli K-12, UniProt P07650). Description: Competitive inhibition of Escherichia coli thymidine phosphorylase incubated for 20 mins at room temperature followed by 5 mins incubation at 90 degC by Lineweaver-Burk plot analysis.
A short description of assay [1]: Inhibition of thymidine phosphorylase.
Assay [2] deals with Thymidine phosphorylase (Escherichia coli K-12) (UniProt P07650). Kind of assay: Inhibition of Escherichia coli thymidine phosphorylase at 1 mM incubated for 20 mins at room temperature followed by 5 mins incubation at 90 degC by HPLC analysis. Summed up: (§1)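 Enzyme from E. coli, combined with thymidine and orthophosphate in Tris buffer. Phosphonic acid added at 1 mM or 100 μM. Incubated 20 min at room temperature, then 5 min at 90 °C. Thymidine separated from thymine by HPLC and percent inhibition calculated.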

Assay [3] has the same target. Kind of assay: Inhibition of Escherichia coli thymidine phosphorylase at 100 uM incubated for 20 mins at room temperature followed by 5 mins incubation at 90 degC by HPLC analysis. A digest of the protocol: as §1

Chain of Thymidine phosphorylase (P07650 whole entry): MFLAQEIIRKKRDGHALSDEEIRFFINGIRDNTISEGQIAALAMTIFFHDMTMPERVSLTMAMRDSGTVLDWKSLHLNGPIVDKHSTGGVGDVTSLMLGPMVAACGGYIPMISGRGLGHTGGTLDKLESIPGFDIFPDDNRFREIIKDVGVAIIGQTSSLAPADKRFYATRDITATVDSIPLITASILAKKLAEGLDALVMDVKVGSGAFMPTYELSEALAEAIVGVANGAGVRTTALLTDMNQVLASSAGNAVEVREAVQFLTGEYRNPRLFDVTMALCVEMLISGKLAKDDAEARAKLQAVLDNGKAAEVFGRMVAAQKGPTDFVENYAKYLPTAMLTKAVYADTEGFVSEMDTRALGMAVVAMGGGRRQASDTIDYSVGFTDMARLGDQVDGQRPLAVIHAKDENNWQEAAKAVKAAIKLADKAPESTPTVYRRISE
Chain of Thymidine phosphorylase (Escherichia coli K-12) (P07650 whole entry, looked up): as the sequence (P07650 whole entry) above

As to `O=P(O)(O)CCCCCCCCn1ccc2c(O)nc(O)nc21`, the Ki (on Thymidine phosphorylase; in assay [1]) was 54 µM throughout. For the compound `Cc1cn(CCCSCCCCC(F)(F)P(=O)(O)O)c(=O)[nH]c1=O`, the inhibition in assay [2] worked out at 90%; in assay [3] it was 43%. Taken in the same sequence, the figures for `Cc1cn(CCCCCCSCCCCC(F)(F)P(=O)(O)O)c(=O)[nH]c1=O` were 86% and 38%. As for `Cc1cn(CC(I)CC(F)(F)P(=O)(O)O)c(=O)[nH]c1=O` (centres undefined), the values for the inhibition in assay [2] and in assay [3] were 95% and 52%, respectively. In the case of `O=P(O)(O)C(F)(F)CCCCn1cc(Cn2cnc3c(O)ncnc32)nn1`, the values for the inhibition in assay [2] and in assay [3] were 76% and 35%, respectively. For `Cc1cn(CCCCCCCCC(F)(F)P(=O)(O)O)c(=O)[nH]c1=O`, the inhibition in assay [2] worked out at 85%; in assay [3] it was 55%. For the compound `O=c1ccn(CCCCC(F)(F)P(=O)(O)O)c(=O)[nH]1`, the inhibition in assay [2] stood at 44%; in assay [3], 15%. Regarding `Cc1cn(Cc2cn(CC(F)(F)P(=O)(O)O)nn2)c(=O)[nH]c1=O`, the inhibition in assay [2] came out at 29%; in assay [3], 9%. For the compound `Cc1cn(CCCC(F)(F)P(=O)(O)O)c(=O)[nH]c1=O`, the inhibition in assay [2] worked out at 51%; in assay [3] it was 4%.

Consider `O=c1[nH]c(=O)n(CCCCC(F)(F)P(=O)(O)O)cc1Br`, for which the inhibition in assay [2] came to 61%; in assay [3] it was 20%. As to `Cc1cn(CCCCCCCCCCCC(F)(F)P(=O)(O)O)c(=O)[nH]c1=O`, the inhibition in assay [2] was determined as 88%; in assay [3], 56%. In the case of `Cc1cn(CCCCP(=O)(O)O)c(=O)[nH]c1=O`, the results for the inhibition in assay [2] and in assay [3] were 23% and 0%, respectively. Take `O=c1ccn(Cc2cn(CCCCC(F)(F)P(=O)(O)O)nn2)c(=O)[nH]1`: the inhibition in assay [2] is 79%; in assay [3], 22%. Turning to `Nc1c(Br)c(=O)[nH]c(=O)n1CCCCCCCCP(=O)(O)O`, the inhibition in assay [3] worked out at 64%. Moreover, the Ki (on Thymidine phosphorylase; in assay [1]) was 142 µM throughout. Consider `O=P(O)(O)C(F)(F)CCCn1cc(Cn2cnc3c(O)ncnc32)nn1`, for which the inhibition in assay [2] is 69%; in assay [3] it was 29%. On the same counts, the results for `Cc1cn(CCCCC(F)(F)P(=O)(O)O)c(=O)[nH]c1=O` are 68% and 15%. As for `Cc1cn(CCCCCCCCCC(F)(F)P(=O)(O)O)c(=O)[nH]c1=O`, the inhibition was found to be 86% in assay [2] and 55% in assay [3]. As for `Cc1cn(CCCCSCCCCC(F)(F)P(=O)(O)O)c(=O)[nH]c1=O`, the results for the inhibition in assay [2] and in assay [3] were 78% and 40%, respectively. In the case of `Cc1cn(Cc2cn(CCCC(F)(F)P(=O)(O)O)nn2)c(=O)[nH]c1=O`, the inhibition turned out to be 79% in assay [2] and 36% in assay [3]. Consider `Cc1cn(C[C@@H](CF)OCP(=O)(O)O)c(=O)[nH]c1=O`, for which the affinity in assay [1] corresponds to a Ki of 2 µM. Regarding `Nc1nc(O)c2ncn(CCCCC(F)(F)P(=O)(O)O)c2n1`, the inhibition in assay [2] came out at 74%; in assay [3], 34%. As for `Cc1cn(CCSCCCCC(F)(F)P(=O)(O)O)c(=O)[nH]c1=O`, the results for the inhibition in assay [2] and in assay [3] were 36% and 0%, respectively. In the case of `Cc1cn(C[C@@H](CO)OCP(=O)(O)O)c(=O)[nH]c1=O`, the Ki in assay [1] came out at 2 µM.

For the compound `Cc1cn(Cc2cn(CCCCC(F)(F)P(=O)(O)O)nn2)c(=O)[nH]c1=O`, the inhibition in assay [2] came out at 90%; in assay [3], 68%. Moreover, at Thymidine phosphorylase, the inhibition constant (Ki) is 58 µM. As for `Cc1cn(CCCCCCCCP(=O)(O)O)c(=O)[nH]c1=O`, the inhibition in assay [3] amounted to 15%. As for `Nc1nc(O)c2ncn(Cc3cn(CCCCC(F)(F)P(=O)(O)O)nn3)c2n1`, the inhibition was determined as 76% in assay [2] and 35% in assay [3]. For the compound `O=P(O)(O)C(F)(F)CCCCn1cnc2c(O)ncnc21`, the inhibition in assay [2] came to 25%; in assay [3] it was 9%. In assay [1], `N=C1CCCN1Cc1[nH]c(=O)[nH]c(=O)c1Cl` [TIPIRACIL] returned a Ki of 0.035 µM.

As for `Nc1nc(O)c2ncn(CCCC(F)(F)P(=O)(O)O)c2n1`, the inhibition in assay [2] amounted to 25%; in assay [3] it was 4%. For the compound `Nc1[nH]c(=O)[nH]c(=O)c1Br`, the inhibition in assay [2] turned out to be 100%; in assay [3] it was 71%. Regarding `Cc1cn(C[C@@H](C)OCP(=O)(O)O)c(=O)[nH]c1=O`, the Ki in assay [1] stood at 2 µM.

The values are drawn from ChEMBL document CHEMBL2029293, “Fluorophosphonylated nucleoside derivatives as new series of thymidine phosphorylase multisubstrate inhibitors” (J Med Chem, 2012).
